Source: ChEMBL document CHEMBL4118256, “Second Generation of Mannich Base-Type Derivatives with in Vivo Activity against Trypanosoma cruzi” (J Med Chem, 2018)
The source made the active and inactive calls. No cut-off for these calls is given here.

Experiments:
Trypanosoma cruzi [1] = assay: (§1) Antitrypanosomal activity against Trypanosoma cruzi MHOM/Pe/2011/Arequipa DTU 5 trypamastigotes infected in Balb/c mouse assessed as reduction in parasitaemia reactivation in heart tissue at 100 mg/kg, po pretreated once daily for 5 consecutive days starting from day 75 post infection followed by cyclophosphamide-induced immunosuppression on day 100 post infection every 4 days for a maximum of 3 doses measured on day 127 post infection by PCR method; assay type: functional; parameters: scale not given: the % may be the effect or the level left
In short: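 Necropsy on day 127 pi after oral treatment and cyclophosphamide immunosuppression. Tissue DNA was amplified by PCR targeting the ~300 bp T. cruzi SOD gene, 200 nM each primer, 30 cycles with 55.5 °C annealing. Products run on 2 % agarose; positive organs counted out of six mice.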

Trypanosoma cruzi [2] = assay: as §1, with “muscle” for “heart”; assay type: functional; parameters: scale not given: the % may be the effect or the level left
Trypanosoma cruzi [3] = assay: as §1, with “spleen” for “heart”; assay type: functional; parameters: scale not given: the % may be the effect or the level left
Mus musculus [4] = assay: (§2) Nephrotoxicity in Balb/c mouse infected with Trypanosoma cruzi MHOM/Pe/2011/Arequipa DTU 5 trypamastigotes assessed as increase in uric acid level in serum at 100 mg/kg, po once daily for 5 consecutive days starting from day 10 post infection measured on day 16 post infection by biochemical analysis relative to control; assay type: toxicity, organism-based; settings: in vivo
Trypanosoma cruzi [5] = assay: Antitrypanosomal activity against Trypanosoma cruzi MHOM/Pe/2011/Arequipa DTU 5 epimastigotes assessed as effect on parasite glycerol pathway by measuring increase in glycerol excretion at IC25 after 72 hrs by 1H NMR method; assay type: functional, organism-based
In short: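 Arequipa epimastigotes exposed at IC25 for 72 h alongside an untreated control. Excreted catabolites were analysed by 1H NMR, and each peak is reported as % variation versus the control. Three separate determinations.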

Mus musculus [6] = assay: as §2, with “in urea” for “in uric acid”, “day 75” for “day 10”, “day 127” for “day 16”; assay type: toxicity, organism-based; settings: in vivo
Mus musculus [7] = assay: as §2, with “Hepatotoxicity” for “Nephrotoxicity”, “total bilirubin” for “uric acid”, “level” for “level in serum”, “20” for “100”, “75” for “10”, “127” for “16”; assay type: toxicity, organism-based; settings: in vivo
Mus musculus [8] = assay: Toxicity in Balb/c mouse assessed as reduction in body mass at 20 mg/kg, po once daily for 5 consecutive days starting from day 10 post infection relative to control; assay type: organism-based; parameters: scale not given: the % may be the effect or the level left; settings: in vivo
Mus musculus [9] = assay: as §2, with “decrease” for “increase”, “20” for “100”, “75” for “10”, “81” for “16”; assay type: toxicity, organism-based; parameters: scale not given: the % may be the effect or the level left; settings: in vivo
Mus musculus [10] = assay: as §2, with “Hepatotoxicity” for “Nephrotoxicity”, “ratio of serum AST to GOT” for “uric acid”, “level” for “level in serum”, “20” for “100”, “75” for “10”, “81” for “16”; assay type: toxicity, organism-based; settings: in vivo
Trypanosoma cruzi [11] = assay: Antitrypanosomal activity against Trypanosoma cruzi MHOM/Pe/2011/Arequipa DTU 5 trypamastigotes infected in Balb/c mouse assessed as reduction in splenomegaly at 20 mg/kg, po once daily for 5 consecutive days starting from day 10 post infection measured on day 127 post infection relative to control; assay type: functional, organism-based
Trypanosoma cruzi [12] = assay: Antitrypanosomal activity against Trypanosoma cruzi MHOM/Pe/2011/Arequipa DTU 5 trypamastigotes infected in Balb/c mouse assessed as reduction in Ig-G level in serum at 20 mg/kg, po once daily for 5 consecutive days starting from day 10 post infection measured on day 16 post infection by ELISA; assay type: functional, organism-based
In short: (§3)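 Female BALB/c mice (8-10 weeks, 20-25 g), six per group, infected i.p. with 5 x 10^5 Arequipa bloodstream trypomastigotes. Compound was given orally once daily for 5 days from day 10 or day 75 pi, at 20 mg·kg-1 per day in 5 % DMSO/0.5 % HPMC. Anti-T. cruzi IgG in serum was measured by ELISA with Fe-SOD antigen, read as OD 490 nm.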

Mus musculus [13] = assay: as §2, with “Hepatotoxicity” for “Nephrotoxicity”, “total bilirubin” for “uric acid”, “level” for “level in serum”, “20” for “100”, “75” for “10”, “81” for “16”; assay type: toxicity, organism-based; settings: in vivo
Mus musculus [14] = assay: (§4) Hepatotoxicity in Balb/c mouse infected with Trypanosoma cruzi MHOM/Pe/2011/Arequipa DTU 5 trypamastigotes assessed as change in ratio of serum ALT to GPT level at 20 mg/kg, po once daily for 5 consecutive days starting from day 75 post infection measured on day 127 post infection by biochemical analysis relative to control; assay type: toxicity, organism-based; settings: in vivo
In short: (§5)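 Serum clinical chemistry in Arequipa-infected female BALB/c mice. Oral 20 mg·kg-1 per day for 5 days, started day 10 or day 75 pi. Samples taken at day 16 pi or day 81 pi, and on necropsy day. Markers: CK-MB and LDH (U/L), AST, ALT and alkaline phosphatase (U/L), total bilirubin. Results scored relative to infected untreated controls; uninfected reference n = 15.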

Mus musculus [15] = assay: as §4, with “10” for “75”; assay type: toxicity, organism-based; settings: in vivo; in short: as §5
Mus musculus [16] = assay: as §4, with “alkaline phosphatase” for “ratio of serum ALT to GPT”, “10” for “75”; assay type: toxicity, organism-based; settings: in vivo; in short: as §5
Trypanosoma cruzi [17] = assay: as §1, with “in Ig-G level” for “in parasitaemia reactivation”, “in serum” for “in heart tissue”, “at 20” for “at 100”, “day 10” for “day 75”, “by ELISA” for “by PCR method”; assay type: functional, organism-based; in short: as §3
Mus musculus [18] = assay: as §2, with “decrease” for “increase”, “20” for “100”; assay type: toxicity, organism-based; parameters: scale not given: the % may be the effect or the level left; settings: in vivo
Mus musculus [19] = assay: as §4, with “Cardiotoxicity” for “Hepatotoxicity”, “creatine kinase in muscle” for “serum ALT”, “brain” for “GPT level”; assay type: toxicity, organism-based; settings: in vivo; in short: as §5
Mus musculus [20] = assay: as §2, with “Hepatotoxicity” for “Nephrotoxicity”, “alkaline phosphatase” for “uric acid”, “level” for “level in serum”, “20” for “100”; assay type: toxicity, organism-based; settings: in vivo
Mus musculus [21] = assay: as §4, with “Cardiotoxicity” for “Hepatotoxicity”, “decrease” for “change”, “creatine kinase in muscle” for “serum ALT”, “brain” for “GPT level”, “81” for “127”; assay type: toxicity, organism-based; parameters: scale not given: the % may be the effect or the level left; settings: in vivo; in short: as §5
Mus musculus [22] = assay: as §4, with “as increase” for “as change”, “at […]” for “at 20”, “day 10” for “day 75”; assay type: toxicity, organism-based; settings: in vivo
Mus musculus [23] = assay: as §4, with “as increase” for “as change”, “serum AST” for “serum ALT”, “to GOT” for “to GPT”, “at […]” for “at 20”, “day 10” for “day 75”; assay type: toxicity, organism-based; settings: in vivo
Mus musculus [24] = assay: as §4, with “total bilirubin” for “ratio of serum ALT to GPT”, “[…],” for “20 mg/kg,”, “81” for “127”; assay type: toxicity, organism-based; settings: in vivo; in short: as §5
Mus musculus [25] = assay: as §4, with “as increase” for “as change”, “at […]” for “at 20”; assay type: toxicity, organism-based; settings: in vivo
Mus musculus [26] = assay: as §4, with “as increase” for “as change”, “serum AST” for “serum ALT”, “to GOT” for “to GPT”, “at […]” for “at 20”, “day 81” for “day 127”; assay type: toxicity, organism-based; settings: in vivo

Compound: COc1ccc(C(=O)CCN2CCN(c3ccc(Cl)cc3)CC2)cc1
- Activity (Trypanosoma cruzi [1]): 78%
- Activity (Trypanosoma cruzi [2]): 78%
- Activity (Trypanosoma cruzi [3]): 78%

Compound: COc1ccc(C(=O)CCN2CCN(c3ccc(F)cc3)CC2)cc1
- Activity (Mus musculus [4]): <= 20%
- Activity (Trypanosoma cruzi [5]): Active
- Activity (Mus musculus [6]): <= 10%

Compound: O=C(Cn1ccnc1[N+](=O)[O-])NCc1ccccc1 [BENZNIDAZOLE]
- Activity (Mus musculus [7]): <= 20%
- Activity (Mus musculus [8]): > 10%
- Activity (Mus musculus [9]): > 40%
- Activity (Mus musculus [10]): <= 20%
- Activity (Trypanosoma cruzi [11]): Active
- Activity (Trypanosoma cruzi [12]): Active
- Activity (Mus musculus [13]): <= 30%
- Activity (Mus musculus [14]): < 10%
- Activity (Mus musculus [15]): < 10%
- Activity (Mus musculus [16]): < 10%
- Activity (Trypanosoma cruzi [17]): Active
- Activity (Mus musculus [18]): > 40%
- Activity (Mus musculus [19]): < 10%
- Activity (Mus musculus [20]): <= 20%
- Activity (Mus musculus [21]): <= 10%

Compound: COc1ccc(C(=O)CCN2CCN(c3ccc([N+](=O)[O-])cc3)CC2)cc1
- Activity (Mus musculus [22]): <= 30%
- Activity (Mus musculus [23]): <= 30%
- Activity (Mus musculus [24]): < 10%
- Activity (Mus musculus [25]): <= 10%
- Activity (Mus musculus [26]): <= 30%
